Reference: ChEMBL document CHEMBL1157783, “Synthesis, characterization and vasculoprotective effects of nitric oxide-donating derivatives of chrysin” (Bioorg Med Chem, 2010)
Calls of active or inactive are those of the source. The calls are words filed in the database; no cut-off is given here.

How the values were obtained:
HepG2 = experiment: Increase in glucose consumption in human HepG2 cells at 10 umol/L after 24 hrs by enzymatic method relative to control blank; assay type: functional, cell-based
Procedure, shortened: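 HepG2 cells in high-glucose DMEM with 10% FBS, grown to 80–90% confluence, switched to DMEM with 1% FBS for 12 h, then treated 24 h in the same medium. Medium glucose measured enzymatically with a kit. Consumption taken as blank-well glucose minus remaining glucose, then adjusted for cell number by MTT. Vehicle 0.1% DMSO; mean S.D., n = 3.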

[1] = target: Aldo-keto reductase family 1 member B1 (Bos taurus, UniProt P16116); experiment: Inhibition of aldose reductase from calf lense by AR assay
[2] = Inhibition of advanced glycation end product formation in phosphate buffered saline at pH 7.4 after 14 days by fluorospectrophotometry in presence of bovine serum albumin; assay type: physicochemical
[3] = Induction of NO release in phosphate buffered saline of pH 7.4 at 100 uM after 1 hr by Griess assay in presence of L-cysteine; assay type: physicochemical; details: buffer, pH 7.4, 1 h
Procedure, shortened: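 Incubated 1 h at 37 °C in PBS pH 7.4 with L-cysteine. Reaction mixture treated with Griess reagent (sulfanilamide, N-naphthylethylenediamine dihydrochloride, phosphoric acid) for 10 min at room temperature, then absorbance read at 540 nm. Expressed as percent of a theoretical maximum of 1 mol NO per mol compound. Sodium nitroprusside as positive control.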

Compound | IC50 [1] | IC50 [2] | Activity [3] | Activity (HepG2)
CC(=O)Oc1cc(OCCCCCCO[N+](=O)[O-])cc2oc(-c3ccccc3)cc(=O)c12 | 0.42 µM | ≥ 300 µM | 1.43% | 
O=c1cc(-c2ccccc2)oc2cc(O)cc(O)c12 [CHRYSIN] | 7.79 µM | 63.5 µM |  | inactive
O=c1cc(-c2ccccc2)oc2cc(OCCCCCCO[N+](=O)[O-])cc(O)c12 | 0.71 µM | ≥ 300 µM | 1.21% | Active
CC(=O)Oc1cc(OCCO[N+](=O)[O-])cc2oc(-c3ccccc3)cc(=O)c12 | 0.86 µM | ≥ 300 µM | 1.68% | 
N=C(N)NN [PIMAGEDINE] |  | 826 µM |  | 
CC(=O)Oc1cc(OCCCCO[N+](=O)[O-])cc2oc(-c3ccccc3)cc(=O)c12 | 0.39 µM | ≥ 300 µM | 1.48% | 
O=c1cc(-c2ccccc2)oc2cc(OCCO[N+](=O)[O-])cc(O)c12 | 0.49 µM | ≥ 300 µM | 1.67% | Active

The next lines start with results.

IC50 [1] | IC50 [2] | Activity [3] | Compound | Activity (HepG2)
0.13 µM | 52.5 µM | 1.26% | O=C(CCCCO[N+](=O)[O-])OCOc1cc(O)c2c(=O)cc(-c3ccccc3)oc2c1 | Active
0.3 µM | 43.9 µM | 1.77% | O=C(CCO[N+](=O)[O-])OCOc1cc(O)c2c(=O)cc(-c3ccccc3)oc2c1 | 
0.21 µM | 138 µM | 1.38% | O=C(CCCCCCO[N+](=O)[O-])OCOc1cc(O)c2c(=O)cc(-c3ccccc3)oc2c1 | Active
0.29 µM | 75.5 µM | 1.43% | O=c1cc(-c2ccccc2)oc2cc(OCCCCO[N+](=O)[O-])cc(O)c12 | Active
